Results published in ChEMBL document CHEMBL1150203, “Antimicrobial diterpenes of Croton sonderianus, 1. Hardwickic and 3,4-secotrachylobanoic acids” (1991).
Converted amounts (≈) assume the structure as drawn. Where a name gives a salt, the structure may show the parent alone. The source made the active and inactive calls. The calls are words filed in the database; no cut-off is given here.

Key:
Candida albicans [1] = assay: Antifungal activity against Candida albicans ATCC 10231 at 1 mg/ml after 48 hrs by agar-well diffusion assay; format: functional; conditions: ATCC 10231, 48 h, read-out: IZ
Procedure, shortened: (§1)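 Fungi and yeasts streaked on mycophil agar from broth culture diluted 1:10 in sterile water; 100 μl of compound at 1 mg/ml placed in 11 mm cork-borer wells; plates held at 30°. Inhibition zone width (mm) recorded at 48 and 72 h and coded – to ++++ (1–2, 3–6, 7–12, >13 mm); amphotericin B positive control.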

[2] = tested on: Mycolicibacterium smegmatis; assay: Antibacterial activity against Mycobacterium smegmatis ATCC 607 at 1 mg/ml after 48 hrs by agar-well diffusion assay; conditions: ATCC 607, 48 h, read-out: IZ
Staphylococcus aureus [3] = assay: Antibacterial activity against Staphylococcus aureus ATCC 6538 at 1 mg/ml after 24 hrs by agar-well diffusion assay; format: functional; conditions: for zone of inhibition at 1000 µg/mL: ATCC 6538, 24 h, read-out: IZ
Procedure, shortened: (§2)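 Agar-well diffusion on eugon agar, bacteria streaked by quadrant method from broth culture diluted 1:10 in sterile water; 11 mm wells given 100 μl of compound at 1 mg/ml; 37° incubation. Zone width (mm) read at 24 and 48 h, coded –, + (1–2), ++ (3–6), +++ (7–12), ++++ (>13); streptomycin sulfate positive control.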

Pseudomonas aeruginosa [4] = assay: Antibacterial activity against Pseudomonas aeruginosa ATCC 15442 at 1 mg/ml after 48 hrs by agar-well diffusion assay; format: functional; procedure, shortened: as §2
Bacillus subtilis [5] = assay: Antibacterial activity against Bacillus subtilis ATCC 6633 at 1 mg/ml after 24 hrs by agar-well diffusion assay; format: functional; conditions: ATCC 6633, 24 h, read-out: IZ; procedure, shortened: as §2
Trametes sanguinea [6] = assay: Antifungal activity against Polyporus sanguineus ATCC 16422 at 1 mg/ml after 48 hrs by agar-well diffusion assay; format: functional; procedure, shortened: as §1
Candida albicans [7] = assay: Antifungal activity against Candida albicans ATCC 10231 at 1 mg/ml after 72 hrs by agar-well diffusion assay; format: functional; conditions: ATCC 10231, 72 h, read-out: IZ; procedure, shortened: as §1
Aspergillus niger [8] = assay: Antifungal activity against Aspergillus niger ATCC 16888 at 1 mg/ml after 48 hrs by agar-well diffusion assay; format: functional; procedure, shortened: as §1
[9] = tested on: Trichophyton mentagrophytes; assay: Antifungal activity against Trichophyton mentagrophytes ATCC 9972 at 1 mg/ml after 72 hrs by agar-well diffusion assay; format: functional; conditions: for zone of inhibition at 1000 µg/mL: ATCC 9972, 72 h, read-out: IZ; procedure, shortened: as §1
Saccharomyces cerevisiae [10] = assay: Antifungal activity against Saccharomyces cerevisiae ATCC 9763 at 1 mg/ml after 48 hrs by agar-well diffusion assay; format: functional; procedure, shortened: as §1
Escherichia coli [11] = assay: Antibacterial activity against Escherichia coli ATCC 10536 at 1 mg/ml after 24 hrs by agar-well diffusion assay; format: functional; procedure, shortened: as §2
Helminthosporium [12] = assay: Antifungal activity against Helminthosporium ATCC 4671 at 1 mg/ml after 72 hrs by agar-well diffusion assay; format: functional; conditions: for zone of inhibition at 1000 µg/mL: ATCC 4671, 72 h, read-out: IZ; procedure, shortened: as §1
Bacillus subtilis [13] = assay: Antibacterial activity against Bacillus subtilis ATCC 6633 at 1 mg/ml after 48 hrs by agar-well diffusion assay; format: functional; conditions: ATCC 6633, 48 h, read-out: IZ; procedure, shortened: as §2
Pseudomonas aeruginosa [14] = assay: Antibacterial activity against Pseudomonas aeruginosa ATCC 15442 at 1 mg/ml after 24 hrs by agar-well diffusion assay; format: functional; procedure, shortened: as §2
Escherichia coli [15] = assay: Antibacterial activity against Escherichia coli ATCC 10536 at 1 mg/ml after 48 hrs by agar-well diffusion assay; format: functional; procedure, shortened: as §2
Aspergillus niger [16] = assay: Antifungal activity against Aspergillus niger ATCC 16888 at 1 mg/ml after 72 hrs by agar-well diffusion assay; format: functional; procedure, shortened: as §1
Trametes sanguinea [17] = assay: Antifungal activity against Polyporus sanguineus ATCC 16422 at 1 mg/ml after 72 hrs by agar-well diffusion assay; format: functional; procedure, shortened: as §1
Saccharomyces cerevisiae [18] = assay: Antifungal activity against Saccharomyces cerevisiae ATCC 9763 at 1 mg/ml after 72 hrs by agar-well diffusion assay; format: functional; procedure, shortened: as §1
Staphylococcus aureus [19] = assay: Antibacterial activity against Staphylococcus aureus ATCC 6538 at 1 mg/ml after 48 hrs by agar-well diffusion assay; format: functional; conditions: for zone of inhibition at 1000 µg/mL: ATCC 6538, 48 h, read-out: IZ; procedure, shortened: as §2
[20] = tested on: Trichophyton mentagrophytes; assay: Antifungal activity against Trichophyton mentagrophytes ATCC 9972 at 1 mg/ml after 48 hrs by agar-well diffusion assay; format: functional; conditions: for zone of inhibition at 1000 µg/mL: ATCC 9972, 48 h, read-out: IZ; procedure, shortened: as §1
Helminthosporium [21] = assay: Antifungal activity against Helminthosporium ATCC 4671 at 1 mg/ml after 48 hrs by agar-well diffusion assay; format: functional; conditions: for zone of inhibition at 1000 µg/mL: ATCC 4671, 48 h, read-out: IZ; procedure, shortened: as §1
[22] = tested on: Mycolicibacterium smegmatis; assay: Antibacterial activity against Mycobacterium smegmatis ATCC 607 at 1 mg/ml after 48 hrs by agar-well diffusion assay; format: functional; conditions: ATCC 607, 48 h, read-out: IZ
Procedure, shortened: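 Quadrant-streaked eugon agar plates (broth culture diluted 1:10 in water) with 11 mm wells receiving 100 μl of 1 mg/ml compound, incubated at 37°; inhibition zone width in mm scored at 48 h and 72 h as –, +, ++, +++, ++++ (1–2, 3–6, 7–12, >13 mm); streptomycin sulfate control.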

Bacillus subtilis [23] = assay: Antibacterial activity against Bacillus subtilis ATCC 6633 after 24 hrs by twofold serial dilution method; format: functional; conditions: ATCC 6633, 24 h
Saccharomyces cerevisiae [24] = assay: Antifungal activity against Saccharomyces cerevisiae ATCC 9763 after 48 hrs by twofold serial dilution method; format: functional; conditions: ATCC 9763, 48 h
Bacillus subtilis [25] = assay: Antibacterial activity against Bacillus subtilis ATCC 6633 after 48 hrs by twofold serial dilution method; format: functional; conditions: ATCC 6633, 48 h
Saccharomyces cerevisiae [26] = assay: Antifungal activity against Saccharomyces cerevisiae ATCC 9763 after 24 hrs by twofold serial dilution method; format: functional; conditions: ATCC 9763, 24 h

| SMILES | zone of inhibition at 1000 µg/mL (Candida albicans [1]) [mm] | zone of inhibition at 1000 µg/mL [2] [mm] | inhibition zone (IZ) (Pseudomonas aeruginosa [4]) | zone of inhibition at 1000 µg/mL (Bacillus subtilis [5]) [mm] | inhibition zone (IZ) (Trametes sanguinea [6]) | zone of inhibition at 1000 µg/mL (Candida albicans [7]) [mm] | inhibition zone (IZ) (Aspergillus niger [8]) | inhibition zone (IZ) (Saccharomyces cerevisiae [10]) | inhibition zone (IZ) (Escherichia coli [11]) | inhibition zone (IZ) (Helminthosporium [12]) | zone of inhibition at 1000 µg/mL (Bacillus subtilis [13]) [mm] | inhibition zone (IZ) (Pseudomonas aeruginosa [14]) | inhibition zone (IZ) (Escherichia coli [15]) | inhibition zone (IZ) (Aspergillus niger [16]) | inhibition zone (IZ) (Trametes sanguinea [17]) | inhibition zone (IZ) (Saccharomyces cerevisiae [18]) | zone of inhibition at 1000 µg/mL (Staphylococcus aureus [3]) [mm] | zone of inhibition at 1000 µg/mL [9] [mm] | zone of inhibition at 1000 µg/mL [22] [mm] | zone of inhibition at 1000 µg/mL (Staphylococcus aureus [19]) [mm] | other results |
| --- | --- | --- | --- | --- | --- | --- | --- | --- | --- | --- | --- | --- | --- | --- | --- | --- | --- | --- | --- | --- | --- |
| COC(=O)CC[C@]1(C)C(C(C)=O)CC[C@@]23C[C@@H]4[C@@H](CC21)[C@@]4(C)C3 (stereo not given in full) | 1 | 3 | inactive | 7 | inactive | 1 | inactive | inactive | inactive | inactive | 3 | inactive | inactive | inactive | inactive | inactive | – | – | – | – | inhibition zone (IZ) (Staphylococcus aureus [3]): inactive; inhibition zone (IZ) [9]: inactive; inhibition zone (IZ) (Staphylococcus aureus [19]): inactive; inhibition zone (IZ) [20]: inactive; inhibition zone (IZ) (Helminthosporium [21]): inactive |
| C[C@@H]1CC[C@@]2(C)C(CO)=CCC[C@@H]2[C@@]1(C)CCc1ccoc1 [HARDWICKIOL] | 3 | 7 | inactive | 3 | inactive | 7 | inactive | – | inactive | – | 3 | inactive | inactive | inactive | inactive | – | 3 | 3 | 7 | 3 | zone of inhibition at 1000 µg/mL (Saccharomyces cerevisiae [10]; ATCC 9763, 48 h, read-out: IZ): 3 mm; zone of inhibition at 1000 µg/mL (Helminthosporium [12]): 1 mm; zone of inhibition at 1000 µg/mL (Saccharomyces cerevisiae [18]; ATCC 9763, 72 h, read-out: IZ): 3 mm; zone of inhibition at 1000 µg/mL [20]: 7 mm; zone of inhibition at 1000 µg/mL (Helminthosporium [21]): 3 mm |
| C=C(C)[C@@H]1CC[C@@]23C[C@@H]4[C@@H](C[C@H]2[C@]1(C)CCCO)[C@@]4(C)C3 | 1 | 1 | inactive | 3 | inactive | 1 | inactive | inactive | inactive | inactive | 3 | inactive | inactive | inactive | inactive | inactive | 1 | – | 1 | – | inhibition zone (IZ) [9]: inactive; inhibition zone (IZ) (Staphylococcus aureus [19]): inactive; inhibition zone (IZ) [20]: inactive; inhibition zone (IZ) (Helminthosporium [21]): inactive |
| CN[C@@H]1[C@H](O[C@H]2[C@H](O[C@H]3[C@H](O)[C@@H](O)[C@H](N=C(N)N)[C@@H](O)[C@@H]3N=C(N)N)O[C@@H](C)[C@]2(O)C=O)O[C@@H](CO)[C@H](O)[C@H]1O [STREPTOMYCIN SULFATE] | – | > 12 | – | 7 | – | – | – | – | – | – | 7 | – | – | – | – | – | 7 | – | > 12 | 7 | zone of inhibition at 1000 µg/mL (Pseudomonas aeruginosa [4]; ATCC 15442, 48 h, read-out: IZ): 3 mm; zone of inhibition at 1000 µg/mL (Escherichia coli [11]; ATCC 10536, 24 h, read-out: IZ): 7 mm; zone of inhibition at 1000 µg/mL (Pseudomonas aeruginosa [14]; ATCC 15442, 24 h, read-out: IZ): 7 mm; zone of inhibition at 1000 µg/mL (Escherichia coli [15]; ATCC 10536, 48 h, read-out: IZ): 7 mm |
| C=C(C)[C@@H]1CC[C@@]23C[C@@H]4[C@@H](C[C@H]2[C@]1(C)CCC(=O)O)[C@@]4(C)C3 | 3 | 7 | inactive | > 12 | – | 3 | inactive | inactive | inactive | inactive | 7 | inactive | inactive | inactive | – | inactive | 7 | 1 | 7 | 7 | zone of inhibition at 1000 µg/mL (Trametes sanguinea [6]; ATCC 16422, 48 h, read-out: IZ): 3 mm; MIC (Bacillus subtilis [23]): 25 µg/mL (≈ 82.7 µM); MIC (Saccharomyces cerevisiae [24]): 100 µg/mL (≈ 331 µM); zone of inhibition at 1000 µg/mL (Trametes sanguinea [17]; ATCC 16422, 72 h, read-out: IZ): 1 mm; MIC (Bacillus subtilis [25]): 25 µg/mL (≈ 82.7 µM); zone of inhibition at 1000 µg/mL [20]: 3 mm; MIC (Saccharomyces cerevisiae [26]): 100 µg/mL (≈ 331 µM); zone of inhibition at 1000 µg/mL (Helminthosporium [21]): 1 mm |
| COC(=O)C1=CCC[C@@H]2[C@@](C)(CCc3ccoc3)[C@H](C)CC[C@@]12C [HARDWICKIC ACID METHYL ESTER] | 1 | 1 | inactive | 1 | inactive | 1 | inactive | inactive | inactive | – | 1 | inactive | inactive | inactive | inactive | inactive | 1 | 1 | 1 | 1 | zone of inhibition at 1000 µg/mL (Helminthosporium [12]): 1 mm; zone of inhibition at 1000 µg/mL [20]: 1 mm; zone of inhibition at 1000 µg/mL (Helminthosporium [21]): 1 mm |
| C=C(C)[C@@H]1CC[C@@]23C[C@@H]4[C@@H](C[C@H]2[C@]1(C)CCC(=O)OC)[C@@]4(C)C3 | – | 1 | inactive | 1 | – | – | – | – | inactive | – | 1 | inactive | inactive | – | – | – | 1 | – | 1 | 1 | – |
| CN[C@@H]1[C@H](O[C@H]2[C@H](O[C@H]3[C@H](O)[C@@H](O)[C@H](N=C(N)N)[C@@H](O)[C@@H]3N=C(N)N)O[C@@H](C)[C@]2(O)C=O)O[C@@H](CO)[C@H](O)[C@H]1O [STREPTOMYCIN] | – | – | – | – | – | – | – | – | – | – | – | – | – | – | – | – | – | – | – | – | MIC (Bacillus subtilis [23]): 3.12 µg/mL (≈ 5.36 µM); MIC (Bacillus subtilis [25]): 3.12 µg/mL (≈ 5.36 µM) |
